# Results published in ChEMBL document CHEMBL1125228, “A 3-D model for 5-HT1A-receptor agonists based on stereoselective methyl-substituted and conformationally restricted analogues of 8-hydroxy-2-(dipropylamino)tetralin” (J Med Chem, 1991).
# Values joined by “and” are separate entries in the source; they are usually repeats but may differ in a detail not shown here. Identical values can stand only once.
# Legend:
# Rattus norvegicus [1] = experiment: In vivo accumulation of 5-HT in striatum of rat brain at a dose of 63 umol/kg.; format: functional
# How it was run: (§1)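 Hydrochlorides given sc in the neck (5 mL/kg) to rats, either untreated or reserpine-pretreated (5 mg/kg sc, 6 h before). Decarboxylase inhibitor NSD 1015 (100 mg/kg ip or 60 mg/kg sc) given 30 min later; rats decapitated after another 30 min. Striatum, limbic system, hemispheres and brain stem dissected on ice and homogenized in 0.1 M perchloric acid with α-methyl-DOPA internal standard. DOPA, DA, 5-HTP and 5-HT measured by ion-pair reversed-phase HPLC with electrochemical detection.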
# Rattus norvegicus [2] = experiment: In vivo accumulation of 5-HTP in brain stem of rat brain at a dose of 63 umol/kg.; format: functional; how it was run: as §1
# Rattus norvegicus [3] = experiment: In vivo accumulation of DOPA in brain stem of rat brain at a dose of 63 umol/kg.; format: functional; how it was run: as §1
# [4] = biological target: T1, Dopamine receptor (Rattus norvegicus) (UniProt P25115+P19020+P30729+P18901+P61169); experiment: In vivo accumulation of DOPA in limbic of rat brain at a dose of 63 umol/kg.; format: functional, organism-based
# How it was run: (§2)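 Rats, reserpine-pretreated (5 mg/kg, i.e. 9 μmol/kg sc, 6 h before) or nonpretreated, given test hydrochloride sc in the neck (injection volume 5 mL/kg). Decarboxylase inhibitor NSD 1015 (100 mg/kg ip or 60 mg/kg sc) given 30 min later; decapitation after another 30 min. Brain dissected on ice into striatum, limbic system, hemispheres, brain stem. Homogenized in 0.1 M perchloric acid with α-methyl-DOPA internal standard; DOPA measured by ion-pair reversed-phase HPLC with electrochemical detection.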
# Rattus norvegicus [5] = experiment: In vivo accumulation of 5-HTP in hemisphere of rat brain at a dose of 63 umol/kg.; format: functional; how it was run: as §1
# Rattus norvegicus [6] = experiment: In vivo accumulation of DOPA in hemisphere of rat brain at a dose of 63 umol/kg.; format: functional; how it was run: as §2
# Rattus norvegicus [7] = experiment: In vivo accumulation of DA in striatum of rat brain at a dose of 63 umol/kg.; format: functional; how it was run: as §1
# Rattus norvegicus [8] = experiment: In vivo accumulation of DOPA in striatum of rat brain at a dose of 63 umol/kg.; format: functional; how it was run: as §2
# Rattus norvegicus [9] = experiment: In vivo accumulation of 5-HTP in limbic of rat brain at a dose of 63 umol/kg.; format: functional; how it was run: as §1
# Rattus norvegicus [10] = experiment: In vivo accumulation of 5-HTP in striatum of rat brain at a dose of 63 umol/kg.; format: functional; how it was run: as §1
# Rattus norvegicus [11] = experiment: In vivo accumulation of 5-HT in limbic of rat brain at a dose of 63 umol/kg.; format: functional; how it was run: as §1
# [12] = biological target: Serotonin (5-HT) receptor (Rattus norvegicus) (UniProt P35563+P35365+P32305+P31388+Q9JJ16+P28564+P30994+Q62758+P08909+P14842+P30940+P35364+P19327+P28565); experiment: Dose corresponding to half-maximal decrease of 5-HTP formation in the limbic and striatal parts of rat brain; format: functional, tissue-based
# [13] = biological target: T2, 5-hydroxytryptamine receptor 1A (Rattus norvegicus, UniProt P19327); experiment: Binding affinity at 5-hydroxytryptamine 1A receptor by the displacement of [3H]8-OH-DPAT in rat brain.; format: tissue-based
# T2 sequence (P19327 whole entry): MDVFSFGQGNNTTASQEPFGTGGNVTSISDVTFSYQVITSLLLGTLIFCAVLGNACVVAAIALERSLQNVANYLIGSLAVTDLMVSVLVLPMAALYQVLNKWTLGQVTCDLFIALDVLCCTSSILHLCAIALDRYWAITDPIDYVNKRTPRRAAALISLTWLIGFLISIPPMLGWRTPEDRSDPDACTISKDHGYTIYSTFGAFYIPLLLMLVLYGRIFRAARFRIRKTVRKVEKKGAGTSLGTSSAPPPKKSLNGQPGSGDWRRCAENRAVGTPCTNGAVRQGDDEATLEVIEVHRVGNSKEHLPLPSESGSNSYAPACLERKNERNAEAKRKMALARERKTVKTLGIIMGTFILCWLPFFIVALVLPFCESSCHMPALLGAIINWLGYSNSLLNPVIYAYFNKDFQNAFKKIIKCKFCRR
# How it was run: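 Rat brain membranes washed in 50 mM Tris-HCl pH 7.4, with a 37 °C 10 min incubation to remove endogenous 5-HT, used at 10 mg wet tissue/mL. Incubated 15 min at 37 °C with 1 nM [3H]-8-OH-DPAT, 3 mM CaCl2 and pargyline. Filtered and counted; 10 µM 5-HT defined nonspecific binding. IC50 from four-parameter logistic fit, converted to Ki by Cheng-Prusoff; mean ± SEM of N experiments.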
# Rattus norvegicus [14] = experiment: In vivo accumulation of DOPA in brain stem of rat brain at a dose of 53 umol/kg.; format: functional; how it was run: as §1
# Rattus norvegicus [15] = experiment: In vivo accumulation of 5-HT in striatum of rat brain at a dose of 53 umol/kg.; format: functional; how it was run: as §1
# Rattus norvegicus [16] = experiment: In vivo accumulation of 5-HTP in striatum of rat brain at a dose of 53 umol/kg.; format: functional; how it was run: as §1
# Rattus norvegicus [17] = experiment: In vivo accumulation of 5-HTP in hemisphere of rat brain at a dose of 53 umol/kg.; format: functional; how it was run: as §1
# Rattus norvegicus [18] = experiment: In vivo accumulation of 5-HTP in brain stem of rat brain at a dose of 53 umol/kg.; format: functional; how it was run: as §1
# Rattus norvegicus [19] = experiment: In vivo accumulation of DA in striatum of rat brain at a dose of 53 umol/kg.; format: functional; how it was run: as §1
# Rattus norvegicus [20] = experiment: In vivo accumulation of 5-HTP in limbic of rat brain at a dose of 53 umol/kg.; format: functional; how it was run: as §1
# Rattus norvegicus [21] = experiment: In vivo accumulation of 5-HT in limbic of rat brain at a dose of 53 umol/kg.; format: functional; how it was run: as §1
# Rattus norvegicus [22] = experiment: In vivo accumulation of DOPA in striatum of rat brain at a dose of 53 umol/kg.; format: functional; how it was run: as §2
# [23] = biological target: T1, Dopamine receptor (Rattus norvegicus); experiment: In vivo accumulation of DOPA in hemisphere of rat brain at a dose of 53 umol/kg.; format: functional, organism-based; how it was run: as §2
# [24] = biological target: T1, Dopamine receptor (Rattus norvegicus); experiment: In vivo accumulation of DOPA in limbic of rat brain at a dose of 53 umol/kg.; format: functional, organism-based; how it was run: as §2
structure (smiles),measurement,setting,value
Oc1cccc2c1C[C@@H]1NCCC[C@@H]1C2,Control,Rattus norvegicus [1],105%
same,Control,Rattus norvegicus [2],101.7%
same,Control,Rattus norvegicus [3],97.7%
same,Control,[4],75.3% and 73.5%
same,Control,Rattus norvegicus [5],59.7%
same,Control,Rattus norvegicus [6],70.4%
same,Control,Rattus norvegicus [7],92.6%
same,Control,Rattus norvegicus [8],88%
same,Control,Rattus norvegicus [9],88.6%
same,Control,Rattus norvegicus [10],102.7%
same,Control,Rattus norvegicus [11],92.5%
CCCN(CCC)[C@H]1Cc2c(O)cccc2C[C@@H]1C,ED50,[12],0.005 mg/kg
Oc1cccc2c1C[C@H]1NCCC[C@H]1C2,Control,Rattus norvegicus [1],100.5%
same,Control,Rattus norvegicus [2],106.8%
same,Control,Rattus norvegicus [3],94.9%
same,Control,[4],82.4% and 85.6%
same,Control,Rattus norvegicus [5],101.4%
same,Control,Rattus norvegicus [6],64.2%
same,Control,Rattus norvegicus [7],92.4%
same,Control,Rattus norvegicus [8],84%
same,Control,Rattus norvegicus [9],92%
same,Control,Rattus norvegicus [10],108.8%
same,Control,Rattus norvegicus [11],89.4%
CCCN1CCC[C@H]2c3c(O)cccc3CC[C@@H]21 [listing 1 of 2 here],Ki,[13],3.87 nM
CCCN1CCC[C@H]2Cc3cccc(O)c3C[C@H]21 [listing 1 of 3 here],Control,Rattus norvegicus [14],126.9%
same,Control,Rattus norvegicus [15],100%
same,Control,Rattus norvegicus [16],81%
same,Control,Rattus norvegicus [17],103.9%
same,Control,Rattus norvegicus [18],110.3%
same,Control,Rattus norvegicus [19],81.3%
same,Control,Rattus norvegicus [20],92.6%
same,Control,Rattus norvegicus [21],102.9%
same,Control,Rattus norvegicus [22],67.2%
Oc1cccc2c1C[C@@H]1NCCC[C@H]1C2,Control,Rattus norvegicus [1],116%
same,Control,Rattus norvegicus [2],115.8%
same,Control,Rattus norvegicus [3],90.3%
same,Control,[4],85.7% and 95.5%
same,Control,Rattus norvegicus [5],107.8%
same,Control,Rattus norvegicus [6],85.2%
same,Control,Rattus norvegicus [7],97.4%
same,Control,Rattus norvegicus [8],85.3%
same,Control,Rattus norvegicus [9],104.6%
same,Control,Rattus norvegicus [10],116.8%
same,Control,Rattus norvegicus [11],109.6%
CCCN1CCC[C@@H]2Cc3cccc(O)c3C[C@H]21,Ki,[13],2810 nM
CCCN1CCC[C@H]2Cc3cccc(O)c3C[C@H]21 [listing 2 of 3 here],Ki,[13],151 nM
CCCN1CCC[C@@H]2Cc3cccc(O)c3C[C@@H]21 [listing 1 of 3 here],ED50,[12],> 0.05 mg/kg
same,Control,[23],63%
CCCN1CCC[C@@H]2Cc3cccc(O)c3C[C@@H]21 [listing 2 of 3 here],Control,Rattus norvegicus [14],82.3%
same,Control,Rattus norvegicus [15],118.7%
same,Control,Rattus norvegicus [16],76.1%
same,Control,Rattus norvegicus [17],77.9%
same,Control,Rattus norvegicus [18],87.6%
same,Control,Rattus norvegicus [19],105.3%
same,Control,Rattus norvegicus [20],80.6%
same,Control,Rattus norvegicus [21],107.5%
same,Control,Rattus norvegicus [22],68.3%
CCCN1CCC[C@H]2Cc3cccc(O)c3C[C@@H]21 [listing 1 of 2 here],ED50,[12],> 0.05 mg/kg
same,Control,[24],91.4% and 87.5%
same,Control,[23],98.8%
CCCN(CCC)[C@@H]1Cc2c(O)cccc2C[C@@H]1C,Ki,[13],394 nM
same,ED50,[12],0.02 mg/kg
CCCN1CCC[C@H]2c3c(O)cccc3CC[C@@H]21 [listing 2 of 2 here],ED50,[12],0.0005 mg/kg
same,Control,[23],140%
CCCN1CCC[C@H]2Cc3cccc(O)c3C[C@H]21 [listing 3 of 3 here],ED50,[12],> 0.05 mg/kg
same,Control,[24],76.9% and 83.2%
same,Control,[23],116%
CCCN1CCC[C@@H]2Cc3cccc(O)c3C[C@@H]21 [listing 3 of 3 here],Ki,[13],> 10000 nM
CCCN1CCC[C@@H]2c3c(O)cccc3CC[C@H]21,Ki,[13],32.3 nM
CCCN1CCC[C@H]2Cc3cccc(O)c3C[C@@H]21 [listing 2 of 2 here],Control,Rattus norvegicus [14],117.7%
same,Control,Rattus norvegicus [15],116.9%
same,Control,Rattus norvegicus [16],124.8%
same,Control,Rattus norvegicus [17],113%
same,Control,Rattus norvegicus [18],112.4%
same,Control,Rattus norvegicus [19],95.4%
same,Control,Rattus norvegicus [20],102.3%
same,Control,Rattus norvegicus [21],95.1%
same,Control,Rattus norvegicus [22],91.4%
CCCN(CCC)[C@H]1Cc2c(O)cccc2C[C@H]1C,ED50,[12],> 0.05 mg/kg
